From ChEMBL document CHEMBL3352437, “Novel 3,5-bis(arylidene)-4-oxo-1-piperidinyl dimers: structure-activity relationships and potent antileukemic and antilymphoma cytotoxicity” (Eur J Med Chem, 2014)
Calls of active or inactive are those of the source. No cut-off for these calls is given here.

How the values were obtained:
KM12 = experiment: Cytotoxicity against human KM12 cells assessed as inhibition of tumor growth after 24 hrs; assay type: functional, cell-based; conditions: KM12, 24 h
COLO 205 [1] = experiment: Cytotoxicity against human COLO205 cells assessed as inhibition of tumor growth after 24 hrs; assay type: functional, cell-based; conditions: COLO 205, 24 h
DU-145 = experiment: Cytotoxicity against human DU145 cells assessed as dead cells at 1 uM after 24 hrs; assay type: functional
Outline: (§1)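 Dienones added as DMSO solutions to cells in RPMI medium and incubated 24 h at 37°C. Cytotoxicity was scored as cell-membrane disruption by propidium iodide staining and expressed as percentage of dead cells, averaged over three independent experiments.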

Ramos = experiment: Cytotoxicity against human Ramos cells assessed as dead cells at 1 uM after 24 hrs; assay type: functional; outline: as §1
L1210 = experiment: Antiproliferative activity against mouse L1210 cells after 72 hrs by coulter counting analysis; assay type: functional, cell-based; conditions: L1210, 72 h
[2] = Cytotoxicity against human SupT1 cells assessed as dead cells at 1 uM after 24 hrs; assay type: functional, SUP-T1; outline: as §1
CCRF-CEM [3] = experiment: Antiproliferative activity against human CEM cells after 72 hrs by coulter counting analysis; assay type: functional, cell-based
Outline: (§2)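 Cells exposed to a range of concentrations in RPMI 1640 at 37°C for 72 h. Surviving cells counted by Coulter counter. IC50 taken from concentration-response curves, mean ± SD of at least three independent experiments.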

YT = experiment: Cytotoxicity against human YT cells assessed as dead cells at 1 uM after 24 hrs; assay type: functional; outline: as §1
HeLa = experiment: Antiproliferative activity against human HeLa cells after 72 hrs by coulter counting analysis; assay type: functional, cell-based; outline: as §2
CCRF-CEM [4] = experiment: Cytotoxicity against human CEM cells assessed as dead cells at 1 uM after 24 hrs; assay type: functional; outline: as §1
HL-60(TB) = experiment: Antileukemic activity against human HL-60(TB) cells assessed as inhibition of tumor growth after 24 hrs; assay type: functional, cell-based; conditions: HL-60, 24 h
SR = experiment: Antileukemic activity against human SR cells assessed as inhibition of tumor growth after 24 hrs; assay type: functional, cell-based
MCF7 = experiment: Cytotoxicity against human MCF7 cells assessed as dead cells at 1 uM after 24 hrs; assay type: functional; outline: as §1
[5] = Antiproliferative activity against human Molt4/C8 cells after 72 hrs by coulter counting analysis; assay type: functional, cell-based; conditions: MOLT-4, 72 h; outline: as §2
Jurkat = experiment: Cytotoxicity against human Jurkat cells assessed as dead cells at 1 uM after 24 hrs; assay type: functional; outline: as §1
BJAB = experiment: Cytotoxicity against human BJAB cells assessed as dead cells at 1 uM after 24 hrs; assay type: functional; outline: as §1
HS27 = experiment: Cytotoxicity against human HS27 cells assessed as dead cells at 1 uM after 24 hrs; assay type: cell-based; conditions: hs27, 24 h
Outline: (§3)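 Compounds added from DMSO solutions to cells in medium (RPMI; DMEM for Hs-27 fibroblasts) and incubated 24 h at 37°C. Membrane disruption scored by propidium iodide uptake. Result is percentage of dead cells, average of three independent experiments.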

COLO 205 [6] = experiment: Ratio of 5-fluorouracil IC50 to compound IC50 for human COLO205 cells; assay type: functional; conditions: pooled result: one value given for 5 cell lines, strains, targets or settings
[7] = Cytotoxicity against human NCI60 cells assessed as inhibition of tumor growth after 24 hrs; assay type: functional, cell-based; conditions: NCI60, 24 h
RPMI-8226 = experiment: Ratio of melphalan IC50 to compound IC50 for human RPMI8226 cells; assay type: functional; conditions: pooled result: one value given for 3 cell lines, strains, targets or settings
HCC 2998 = experiment: Cytotoxicity against human HCC2998 cells assessed as inhibition of tumor growth after 24 hrs; assay type: functional, cell-based; conditions: HCC 2998, 24 h
[8] = Cytotoxicity against human NALM6 cells assessed as dead cells at 1 uM after 24 hrs; assay type: functional, NALM-6; outline: as §1
[9] = Cytotoxicity against human MCF10A cells assessed as dead cells at 1 uM after 24 hrs; assay type: cell-based; conditions: mcf-10a; outline: as §3
[10] = Cytotoxicity against human MOLT3 cells assessed as dead cells at 1 uM after 24 hrs; assay type: functional, MOLT-3; outline: as §1
K562 = experiment: Antileukemic activity against human K562 cells assessed as inhibition of tumor growth after 24 hrs; assay type: functional, cell-based; conditions: K562, 24 h
[11] = Cytotoxicity against human 22Rvl cells assessed as dead cells at 1 uM after 24 hrs; assay type: functional; outline: as §1
[12] = Cytotoxicity against human HuT-102 cells assessed as dead cells at 1 uM after 24 hrs; assay type: functional; outline: as §1
MOLT-4 [13] = experiment: Ratio of melphalan IC50 to compound IC50 for human Molt4/C8 cells; assay type: functional; conditions: pooled result: one value given for 4 cell lines, strains, targets or settings
Raji = experiment: Cytotoxicity against human Raji cells assessed as dead cells at 1 uM after 24 hrs; assay type: functional; outline: as §1
[14] = Cytotoxicity against human MDA231 cells assessed as dead cells at 1 uM after 24 hrs; assay type: functional, MDA-MB-231; outline: as §1
MOLT-4 [15] = experiment: Ratio of curcumin IC50 to compound IC50 for human Molt4/C8 cells; assay type: functional; conditions: pooled result: one value given for 4 cell lines, strains, targets or settings
SW-620 = experiment: Cytotoxicity against human SW620 cells assessed as inhibition of tumor growth after 24 hrs; assay type: functional, cell-based; conditions: SW-620, 24 h
EL4 = experiment: Cytotoxicity against mouse EL4 cells assessed as dead cells at 1 uM after 24 hrs; assay type: functional; outline: as §1
[16] = Antileukemic activity against human RPMI8226 cells assessed as inhibition of tumor growth after 24 hrs; assay type: functional, cell-based; conditions: rpmi-8226
HCC70 = experiment: Cytotoxicity against human HCC70 cells assessed as dead cells at 1 uM after 24 hrs; assay type: functional; outline: as §1
[17] = Cytotoxicity against human HCT15 cells assessed as inhibition of tumor growth after 24 hrs; assay type: functional, cell-based; conditions: HCT-15, 24 h
LAPC4 = experiment: Cytotoxicity against human LAPC4 cells assessed as dead cells at 1 uM after 24 hrs; assay type: functional; outline: as §1
CCRF-CEM [18] = experiment: Induction of apoptosis in human CEM T-lymphocytes assessed as caspase3 activation at necrotic cell stage at 1 uM after 8 hrs by flow cytometric analysis (reference value: 0%); assay type: functional
CCRF-CEM [19] = experiment: Induction of apoptosis in human CEM T-lymphocytes assessed as viable at necrotic cell stage at 1 uM after 8 hrs by flow cytometric analysis (reference value: 95.7%); assay type: functional
CCRF-CEM [20] = experiment: Induction of apoptosis in human CEM T-lymphocytes assessed as late apoptotic at necrotic cell stage at 1 uM after 8 hrs by flow cytometric analysis (reference value: 0%); assay type: functional
CCRF-CEM [21] = experiment: Induction of apoptosis in human CEM T-lymphocytes assessed as early apoptotic cells at 1 uM after 24 hrs by Annexin V/propidium iodide staining-based FITC analysis (reference value: 5.6%); assay type: functional
CCRF-CEM [22] = experiment: Induction of apoptosis in human CEM T-lymphocytes assessed as early apoptotic at necrotic cell stage at 1 uM after 8 hrs by flow cytometric analysis (reference value: 4.3%); assay type: functional
CCRF-CEM [23] = experiment: Cytotoxicity against human CEM T-lymphocytes assessed as mitochondrial membrane depolarization at 1 uM after 8 hrs by JC-1 red/green staining analysis; assay type: functional, cell-based
Outline: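 CEM cells (RPMI-1640, 10% FBS, 50,000 per well) were exposed to 1 μM compound for 8 h at 37°C, 5% CO2, in triplicate. They were then stained with 2 μM JC-1; the red signal marks polarized mitochondria and the green signal marks depolarized ones. Green-emitting cells were counted by flow cytometry, about 10,000 events. Controls: untreated, DMSO and CCCP 50 μM.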

CCRF-CEM [24] = experiment: Induction of apoptosis in human CEM T-lymphocytes assessed as late apoptotic cells at 1 uM after 24 hrs by Annexin V/propidium iodide staining-based FITC analysis (reference value: 0.8%); assay type: functional
CCRF-CEM [25] = experiment: Induction of apoptosis in human CEM T-lymphocytes assessed as viable cells at 1 uM after 24 hrs by Annexin V/propidium iodide staining-based FITC analysis (reference value: 93.4%); assay type: functional; conditions: read-out: Activity
CCRF-CEM [26] = experiment: Induction of apoptosis in human CEM T-lymphocytes assessed as necrotic cells at 1 uM after 24 hrs by Annexin V/propidium iodide staining-based FITC analysis (reference value: 0.2%); assay type: functional

SMILES | Activity (DU-145) | Activity (Ramos) | IC50 (L1210) | Activity [2] | IC50 (CCRF-CEM [3]) | Activity (YT) | IC50 (HeLa) | Activity (CCRF-CEM [4]) | Activity (MCF7) | IC50 [5] | Activity (Jurkat) | Activity (BJAB) | Activity (HS27) | Activity [8] | Activity [9] | Activity [10] | Activity [11] | Activity [12] | Activity (Raji) | Activity [14] | further results
COc1cc(/C=C2\CN(C(=O)C(=O)N3C/C(=C\c4cc(OC)c(OC)c(OC)c4)C(=O)/C(=C/c4cc(OC)c(OC)c(OC)c4)C3)C/C(=C\c3cc(OC)c(OC)c(OC)c3)C2=O)cc(OC)c1OC | 41.3% | 65.1% | 182 nM | 38.2% | 325 nM | 13% | 246 nM | 84.1% | 43.2% | 47 nM | 78.7% | 60.9% | 15.4% | 67.6% | 7.6% | 30.3% | 3.4% | 50.5% | 55.7% | 4.7% | IC50 (KM12): 60 nM; IC50 (COLO 205 [1]): 70 nM; IC50 (HL-60(TB)): 70 nM; IC50 (SR): 20 nM; Ratio IC50 (COLO 205 [6]): 121; IC50 [7]: 60 nM; Ratio IC50 (RPMI-8226): 1418; IC50 (HCC 2998): 100 nM; IC50 (K562): 30 nM; Ratio IC50 (MOLT-4 [13]): 13.5; Ratio IC50 (MOLT-4 [15]): 63.8; IC50 (SW-620): 30 nM; Activity (EL4): 33.8%; IC50 [16]: 20 nM; Activity (HCC70): 7.3%; IC50 [17]: 70 nM; Activity (LAPC4): 9.7%
COc1ccc(/C=C2/CN(C(=O)CC(=O)N3C/C(=C\c4ccc(OC)c(OC)c4)C(=O)/C(=C/c4ccc(OC)c(OC)c4)C3)C/C(=C\c3ccc(OC)c(OC)c3)C2=O)cc1OC | 67.4% | 88.6% | 378 nM | 31% | 348 nM | 32.3% | 370 nM | 77.6% | 23% | 388 nM | 83.9% | 61% | 6.4% | 63.9% | 6.1% | 2.6% | 2% | 51.6% | 50.8% | 1.8% | Activity (CCRF-CEM [18]): 0%; Activity (CCRF-CEM [19]): 87.7%; Activity (CCRF-CEM [20]): 0%; Activity (CCRF-CEM [21]): 70.2%; Activity (CCRF-CEM [22]): 12.3%; Activity (CCRF-CEM [23]): Active; Activity (CCRF-CEM [24]): 23.3%; viability at 1 µM (CCRF-CEM [25]): 2.5%; Activity (CCRF-CEM [26]): 3.9%; Activity (EL4): 43.7%; Activity (HCC70): 2.1%; Activity (LAPC4): 20.6%
COc1ccc(/C=C2\CN(C(=O)C(=O)N3C/C(=C\c4ccc(OC)c(OC)c4)C(=O)/C(=C/c4ccc(OC)c(OC)c4)C3)C/C(=C\c3ccc(OC)c(OC)c3)C2=O)cc1OC | 45.7% | 87.4% | 6310 nM | 33% | 4360 nM | 39.2% | 4430 nM | 88.1% | 17.7% | 779 nM | 84.8% | 62.8% | 10.2% | 60.7% | 5.8% | 31.8% | 38.2% | 50.9% | 56.3% | 4.6% | Activity (CCRF-CEM [18]): 0%; Activity (CCRF-CEM [19]): 91%; Activity (CCRF-CEM [20]): 0%; Activity (CCRF-CEM [21]): 12.8%; Activity (CCRF-CEM [22]): 9%; Activity (CCRF-CEM [23]): Active; Activity (CCRF-CEM [24]): 38%; viability at 1 µM (CCRF-CEM [25]): 15.4%; Activity (CCRF-CEM [26]): 33.8%; Activity (EL4): 46.5%; Activity (HCC70): 3.9%; Activity (LAPC4): 35.4%
COc1cc(/C=C2/CN(C(=O)CC(=O)N3C/C(=C\c4cc(OC)c(OC)c(OC)c4)C(=O)/C(=C/c4cc(OC)c(OC)c(OC)c4)C3)C/C(=C\c3cc(OC)c(OC)c(OC)c3)C2=O)cc(OC)c1OC | – | – | 214 nM | – | 284 nM | – | 216 nM | – | – | 60 nM | – | – | – | – | – | – | – | – | – | – | IC50 (KM12): 40 nM; IC50 (COLO 205 [1]): 60 nM; IC50 (HL-60(TB)): 40 nM; IC50 (SR): 10 nM; Ratio IC50 (COLO 205 [6]): 141; IC50 [7]: 50 nM; Ratio IC50 (RPMI-8226): 1890; IC50 (HCC 2998): 100 nM; IC50 (K562): 30 nM; Ratio IC50 (MOLT-4 [13]): 14.2; Ratio IC50 (MOLT-4 [15]): 66.8; IC50 (SW-620): 50 nM; IC50 [16]: 50 nM; IC50 [17]: 30 nM
